Drawing on ChEMBL document CHEMBL1133445, “Nonpeptide alpha(v)beta(3) antagonists. 1. Transformation of a potent, integrin-selective alpha(IIb)beta(3) antagonist into a potent alpha(v)beta(3) antagonist” (J Med Chem, 2000), this text covers IC50, half-life and Kd for six compounds.

The species entered for series [1] is Rattus norvegicus. Nature of the series: In vitro inhibition of rat osteoclast-mediated bone resorption (BONE RES).
Series [2] is filed under the species Homo sapiens. Nature of the series: In vitro inhibition of the rate of ADP-stimulated human gel-filtered platelet aggregation (PLAGGIN). The class given is functional. Put shortly:
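Gel-filtered human platelets at 2×10^8/mL with 0.1 mg/mL human fibrinogen and 1 mM CaCl2. Light-transmittance aggregometry at 37 °C, with aggregation started by 10 μM ADP in the presence of test compound or vehicle.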

Series [3] relates to Rattus norvegicus. Briefly: Inhibition of the increase of serum calcium levels in a dose-dependent fashion after subcutaneous infusion for 6 hr to TPTX rats at doses 0.20, 0.67, and 2 mg/kg/h. The class given is organism-based. Details: route subcutaneous. Put shortly: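 Rats thyroparathyroidectomized and kept on a low-calcium diet; those with serum Ca < 8 mg/dL used. On day 3, anesthetized rats got subcutaneous infusion of vehicle or compound. Bovine PTH(1–34) at 0.03 nmol/h by osmotic minipump started 30 min later. Serum calcium measured at baseline and at the 4–6 h endpoint. Plasma drug levels measured by the echistatin binding bioassay.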

Series [4] addresses T1, Integrin alpha-V/beta-3 (Homo sapiens, UniProt P05106+P06756). Briefly: Displacement of [125I]nonpeptide ligand (compound 7) from purified human recombinant alphaV-beta3. The class given is protein-complex assay. In outline: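 αvβ3 purified from 293 cells overexpressing human recombinant receptor, captured on wheatgerm agglutinin scintillation proximity beads. Incubated with ~40 pM final 125I-labeled nonpeptide ligand in HEPES pH 7.5 binding buffer with Ca2+/Mg2+, overnight at 4 °C with rocking. Nonspecific binding with 1 μM final cold ligand. Counted by scintillation; IC50 derived. Error given as SD.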

The nature of series [5]: Half-life following a 1 mg/kg iv bolus dose to male rats (n=4). The format is ADME, organism-based. Details: dose 1 mg/kg, route intravenous. The following applies: rat, in vivo.
The target of series [6] is T1, Integrin alpha-V/beta-3. Briefly: Displacement of [125I]echistatin from human recombinant alpha-v beta-3 receptor. The class given is protein-complex assay. Put shortly:
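Cell extracts of HEK 293 stably transfected with human αvβ3 (~10 × 10^6 receptors/cell) incubated with 30 pM 125I-echistatin in Tris-HCl pH 7.8 buffer with NaCl, Ca/Mg and 0.1% BSA. Nonspecific binding with 1 μM unlabeled echistatin. Bound ligand separated by filtration on poly(ethylenimine)-soaked filters and gamma-counted. Error given as SD.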

Series [7] concerns the target T1, Integrin alpha-V/beta-3. Briefly: Dissociation constant of radiolabeled compound binding to alpha-v-beta-3. The class given is protein-complex assay.

T1 sequence (P05106 27-788 limits assumed): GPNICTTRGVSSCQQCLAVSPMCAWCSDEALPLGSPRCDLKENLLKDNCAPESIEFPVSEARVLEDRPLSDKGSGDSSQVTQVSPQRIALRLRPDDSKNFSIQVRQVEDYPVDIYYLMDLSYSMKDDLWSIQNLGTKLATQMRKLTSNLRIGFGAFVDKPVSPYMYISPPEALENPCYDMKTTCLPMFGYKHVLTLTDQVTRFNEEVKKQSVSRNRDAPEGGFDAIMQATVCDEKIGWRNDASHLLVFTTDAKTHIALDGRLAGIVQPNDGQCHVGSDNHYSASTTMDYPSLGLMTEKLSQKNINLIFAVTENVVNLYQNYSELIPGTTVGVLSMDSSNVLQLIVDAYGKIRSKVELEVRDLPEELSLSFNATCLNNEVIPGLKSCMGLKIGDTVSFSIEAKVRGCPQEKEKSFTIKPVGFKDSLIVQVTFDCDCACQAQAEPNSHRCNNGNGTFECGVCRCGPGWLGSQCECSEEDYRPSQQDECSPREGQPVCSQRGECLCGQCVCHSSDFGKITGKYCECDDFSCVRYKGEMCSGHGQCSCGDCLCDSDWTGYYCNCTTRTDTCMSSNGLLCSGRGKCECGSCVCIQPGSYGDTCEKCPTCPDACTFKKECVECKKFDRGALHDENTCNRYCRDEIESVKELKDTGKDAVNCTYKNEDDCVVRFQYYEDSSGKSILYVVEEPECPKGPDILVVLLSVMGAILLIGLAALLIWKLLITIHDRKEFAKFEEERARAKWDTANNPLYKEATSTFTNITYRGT
T1 sequence (P06756 31-889 limits assumed): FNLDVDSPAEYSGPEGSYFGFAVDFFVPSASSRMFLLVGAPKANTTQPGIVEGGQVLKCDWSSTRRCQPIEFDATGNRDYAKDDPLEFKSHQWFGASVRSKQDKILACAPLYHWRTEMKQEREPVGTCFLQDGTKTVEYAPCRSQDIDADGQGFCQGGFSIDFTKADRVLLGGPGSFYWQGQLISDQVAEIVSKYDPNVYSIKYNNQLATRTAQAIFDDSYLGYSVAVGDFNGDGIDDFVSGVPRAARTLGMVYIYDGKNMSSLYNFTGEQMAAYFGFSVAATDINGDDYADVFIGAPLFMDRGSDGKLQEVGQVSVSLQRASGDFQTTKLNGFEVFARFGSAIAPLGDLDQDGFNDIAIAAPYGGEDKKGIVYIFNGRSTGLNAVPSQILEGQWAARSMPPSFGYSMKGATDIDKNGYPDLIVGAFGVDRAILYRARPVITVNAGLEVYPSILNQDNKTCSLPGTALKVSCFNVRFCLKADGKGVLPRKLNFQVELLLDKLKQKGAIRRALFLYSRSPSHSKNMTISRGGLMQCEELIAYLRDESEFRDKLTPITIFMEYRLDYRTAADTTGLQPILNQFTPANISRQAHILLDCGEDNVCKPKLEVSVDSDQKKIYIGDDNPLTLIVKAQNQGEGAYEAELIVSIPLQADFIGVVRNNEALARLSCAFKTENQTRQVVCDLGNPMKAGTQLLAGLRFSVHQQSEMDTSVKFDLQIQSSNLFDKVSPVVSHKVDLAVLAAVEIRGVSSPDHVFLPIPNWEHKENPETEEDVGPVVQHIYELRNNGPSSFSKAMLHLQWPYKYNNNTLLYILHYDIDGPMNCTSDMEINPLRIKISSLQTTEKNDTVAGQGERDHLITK
T1 sequence (P06756 891-1048 limits assumed): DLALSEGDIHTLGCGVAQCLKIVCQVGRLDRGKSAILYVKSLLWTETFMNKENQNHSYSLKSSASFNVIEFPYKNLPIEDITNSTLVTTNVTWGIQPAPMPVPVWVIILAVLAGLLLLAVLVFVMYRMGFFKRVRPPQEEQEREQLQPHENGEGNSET

`O=C(NC[C@H](NS(=O)(=O)c1ccccc1)C(=O)O)c1ccc(CCc2ccc3c(n2)NCCC3)cc1`: the IC50 in series [1] came out at 3 nM; in series [2] it was 260 nM; in series [3] it was 200 nM; in series [4], 0.07 nM; in series [6], 0.3 nM. Besides, the half-life in series [5] was under 30 min.

For the compound `O=C(NC[C@H](NS(=O)(=O)c1ccccc1)C(=O)O)c1ccc(OCCNC2=NCCCN2)cc1`, the IC50 in series [1] stood at 46 nM; in series [2], 44 nM; in series [4] it was 0.93 nM; in series [6], 0.7 nM.

`N=C(N)NCCOc1ccc(C(=O)NC[C@H](NS(=O)(=O)c2ccccc2)C(=O)O)cc1`: the IC50 in series [1] was determined as 300 nM; in series [2], 17 nM; in series [4] it was 10.7 nM; in series [6] it was 1.8 nM.

As for `O=C(NC[C@H](NS(=O)(=O)c1ccccc1)C(=O)O)c1ccc(OCCC2CCNCC2)cc1`, the IC50 in series [2] was 10 nM; in series [4], over 1000 nM; in series [6], over 1000 nM.

With `Nc1cccc(CCc2ccc(C(=O)NC[C@H](NS(=O)(=O)c3ccccc3)C(=O)O)cc2)n1`, the IC50 in series [1] worked out at 8 nM; in series [2] it was 140 nM; in series [4] it was 0.44 nM; in series [6], 0.4 nM.

With `Nc1cccc(CCc2ccc(C(=O)NC[C@H](NS(=O)(=O)c3ccc(I)cc3)C(=O)O)cc2)n1`, the IC50 in series [2] was determined as 1600 nM; in series [4] it was 0.08 nM; in series [6], 0.1 nM. In series [7], the affinity, expressed as Kd, was 0.06 nM.
